From ChEMBL document CHEMBL4706620, “Design, synthesis, biological activity evaluation of 3-(4-phenyl-1H-imidazol-2-yl)-1H-pyrazole derivatives as potent JAK 2/3 and aurora A/B kinases multi-targeted inhibitors” (Eur J Med Chem, 2021)
Calls of active or inactive are those of the source. The rule behind the calls is not given here.

Tests used:
[1] = system: HCT-116; test: Cell cycle arrest in human HCT116 cells assessed as accumulation of diploid cells at S phase at 1 uM incubated for 48 hrs by propidium iodide staining based flow cytometric analysis (reference value: 11.92 %); format: functional
[2] = system: HCT-116; test: Antiproliferative activity against human HCT116 cells assessed as reduction in cell growth measured after 72 hrs by CCK8 assay; format: functional, cell-based; settings: HCT-116, 72 h
[3] = system: HCT-116; test: Cell cycle arrest in human HCT116 cells assessed as accumulation of diploid cells at G1 phase at 20 uM incubated for 48 hrs by propidium iodide staining based flow cytometric analysis (reference value: 77.62 %); format: functional
[4] = biological target: T1, Aurora kinase A (Homo sapiens) (UniProt O14965); test: Inhibition of Aurora A phosphorylation in human K562 cells incubated for 48 hrs by Western blot analysis; format: cell-based; settings: dose 1-20 µM
T1 sequence (whole entry): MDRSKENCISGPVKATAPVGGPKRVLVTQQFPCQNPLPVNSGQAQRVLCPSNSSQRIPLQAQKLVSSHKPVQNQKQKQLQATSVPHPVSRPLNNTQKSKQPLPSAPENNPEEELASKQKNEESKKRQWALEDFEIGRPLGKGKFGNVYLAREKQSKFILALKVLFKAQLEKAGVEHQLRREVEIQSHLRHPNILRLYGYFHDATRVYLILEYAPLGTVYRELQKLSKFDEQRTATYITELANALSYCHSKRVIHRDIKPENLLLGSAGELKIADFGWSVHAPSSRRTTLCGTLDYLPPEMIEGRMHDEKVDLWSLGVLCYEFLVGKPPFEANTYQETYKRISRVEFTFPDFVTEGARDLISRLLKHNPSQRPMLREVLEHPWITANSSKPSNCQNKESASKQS
How it was run: (§1)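 K562 or HCT116 cells treated 48 h at 1, 10 and 20 µM alongside untreated control; lysed in cold RIPA, protein by BCA, SDS-PAGE, nitrocellulose transfer, 5% milk block, primary antibody overnight at 4 °C, secondary 1 h; p-Aurora A, p-Aurora B, p-STAT3, p-STAT5 probed with GAPDH loading control.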

[5] = biological target: T2, Aurora kinase A (Homo sapiens, UniProt O14965); test: Inhibition of Aurora A (unknown origin) incubated for 40 mins in presence of ATP by Kinase-glo luminescence assay
T2 sequence (O14965 whole entry): T1 sequence (whole entry)

[6] = system: HCT-116; test: Cell cycle arrest in human HCT116 cells assessed as accumulation at […] phase at 20 uM incubated for 48 hrs by propidium iodide staining based flow cytometric analysis (reference value: 2.01 %); format: functional
[7] = biological target: T3, JAK2/JAK3 (Homo sapiens) (UniProt P52333+O60674); test: Inhibition of JAK2/3 in human K562 cells assessed as inhibition of STAT3 phosphorylation at 1 to 20 uM measured after 48 hrs by Western blot analysis; format: cell-based; settings: dose 1-20 µM; how it was run: as §1
T3 sequence (O60674 whole entry, looked up): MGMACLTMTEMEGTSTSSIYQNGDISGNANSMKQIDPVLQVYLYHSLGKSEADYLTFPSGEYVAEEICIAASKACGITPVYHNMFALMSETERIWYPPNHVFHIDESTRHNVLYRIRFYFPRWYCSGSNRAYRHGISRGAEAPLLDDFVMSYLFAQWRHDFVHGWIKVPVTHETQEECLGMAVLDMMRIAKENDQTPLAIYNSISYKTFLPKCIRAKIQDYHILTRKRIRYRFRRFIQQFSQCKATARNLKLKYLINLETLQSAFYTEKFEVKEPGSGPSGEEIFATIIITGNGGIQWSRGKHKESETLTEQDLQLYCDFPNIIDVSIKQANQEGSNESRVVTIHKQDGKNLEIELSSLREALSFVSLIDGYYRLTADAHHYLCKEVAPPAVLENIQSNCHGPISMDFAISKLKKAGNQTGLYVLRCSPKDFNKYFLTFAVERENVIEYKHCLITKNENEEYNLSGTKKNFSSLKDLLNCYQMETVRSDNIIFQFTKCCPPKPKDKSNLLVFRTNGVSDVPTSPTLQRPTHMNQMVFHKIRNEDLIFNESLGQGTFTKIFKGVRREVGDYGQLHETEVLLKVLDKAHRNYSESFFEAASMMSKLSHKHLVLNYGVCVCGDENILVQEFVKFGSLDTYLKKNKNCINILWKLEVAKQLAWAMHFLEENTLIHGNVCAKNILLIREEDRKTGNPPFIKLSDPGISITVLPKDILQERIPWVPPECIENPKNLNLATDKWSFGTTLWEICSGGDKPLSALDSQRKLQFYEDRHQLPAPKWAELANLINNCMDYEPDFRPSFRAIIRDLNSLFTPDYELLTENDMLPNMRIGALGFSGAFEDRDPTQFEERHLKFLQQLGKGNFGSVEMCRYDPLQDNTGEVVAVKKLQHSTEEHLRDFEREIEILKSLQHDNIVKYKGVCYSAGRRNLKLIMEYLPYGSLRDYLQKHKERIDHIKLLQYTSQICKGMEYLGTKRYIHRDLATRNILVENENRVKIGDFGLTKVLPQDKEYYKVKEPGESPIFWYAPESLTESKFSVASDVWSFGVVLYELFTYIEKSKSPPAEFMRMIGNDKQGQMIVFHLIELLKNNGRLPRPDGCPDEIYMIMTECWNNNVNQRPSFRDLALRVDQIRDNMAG
T3 sequence (P52333 whole entry, looked up): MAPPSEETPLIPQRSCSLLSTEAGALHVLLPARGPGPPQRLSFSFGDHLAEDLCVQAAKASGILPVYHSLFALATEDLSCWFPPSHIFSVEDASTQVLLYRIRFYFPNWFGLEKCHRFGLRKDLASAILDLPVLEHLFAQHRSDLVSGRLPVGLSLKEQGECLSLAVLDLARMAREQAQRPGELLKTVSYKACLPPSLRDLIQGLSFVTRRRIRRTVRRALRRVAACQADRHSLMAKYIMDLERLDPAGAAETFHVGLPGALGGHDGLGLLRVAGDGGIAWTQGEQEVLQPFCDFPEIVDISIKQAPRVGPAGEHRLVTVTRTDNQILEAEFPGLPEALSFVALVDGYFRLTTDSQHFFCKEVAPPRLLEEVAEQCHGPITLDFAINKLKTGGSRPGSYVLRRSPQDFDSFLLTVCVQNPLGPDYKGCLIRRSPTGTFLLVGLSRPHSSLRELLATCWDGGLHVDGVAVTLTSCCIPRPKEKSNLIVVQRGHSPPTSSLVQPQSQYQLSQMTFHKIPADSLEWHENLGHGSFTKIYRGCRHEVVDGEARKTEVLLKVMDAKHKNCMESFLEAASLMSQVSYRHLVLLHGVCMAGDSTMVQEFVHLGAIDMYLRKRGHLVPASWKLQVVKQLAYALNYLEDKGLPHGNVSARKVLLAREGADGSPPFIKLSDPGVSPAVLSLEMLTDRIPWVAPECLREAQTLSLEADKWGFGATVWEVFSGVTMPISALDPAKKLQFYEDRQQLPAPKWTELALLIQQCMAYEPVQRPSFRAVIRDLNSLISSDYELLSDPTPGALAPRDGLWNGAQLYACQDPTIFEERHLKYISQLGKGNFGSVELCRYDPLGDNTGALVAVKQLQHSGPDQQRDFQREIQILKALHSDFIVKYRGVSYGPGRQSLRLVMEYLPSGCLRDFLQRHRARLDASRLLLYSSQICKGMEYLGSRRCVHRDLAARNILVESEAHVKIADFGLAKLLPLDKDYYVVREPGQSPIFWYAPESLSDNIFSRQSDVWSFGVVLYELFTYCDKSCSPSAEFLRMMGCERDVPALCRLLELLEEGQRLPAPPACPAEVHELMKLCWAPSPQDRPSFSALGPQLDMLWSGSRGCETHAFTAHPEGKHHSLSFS

[8] = system: HCT-116; test: Cell cycle arrest in human HCT116 cells assessed as accumulation at […] phase at 1 uM incubated for 48 hrs by propidium iodide staining based flow cytometric analysis (reference value: 2.01 %); format: functional
[9] = biological target: T4, Aurora kinase B (Homo sapiens, UniProt Q96GD4); test: Inhibition of Aurora B phosphorylation in human HCT116 cells incubated for 48 hrs by Western blot analysis; format: cell-based; settings: HCT-116, dose 1-20 µM; how it was run: as §1
T4 sequence (Q96GD4 whole entry): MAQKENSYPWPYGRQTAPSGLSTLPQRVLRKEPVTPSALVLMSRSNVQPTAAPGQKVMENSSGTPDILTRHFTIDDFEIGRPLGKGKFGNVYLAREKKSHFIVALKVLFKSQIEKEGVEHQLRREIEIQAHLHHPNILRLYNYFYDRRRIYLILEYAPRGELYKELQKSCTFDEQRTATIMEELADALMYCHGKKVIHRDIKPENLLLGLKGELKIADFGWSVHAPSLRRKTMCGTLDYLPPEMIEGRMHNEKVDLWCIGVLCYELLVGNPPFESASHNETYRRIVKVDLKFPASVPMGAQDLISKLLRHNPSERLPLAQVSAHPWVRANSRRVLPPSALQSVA

[10] = system: K562; test: Cell cycle arrest in human K562 cells assessed as accumulation at […] phase at 10 uM incubated for 48 hrs by propidium iodide staining based flow cytometric analysis (reference value: 1.90 %); format: functional
[11] = system: HCT-116; test: Cell cycle arrest in human HCT116 cells assessed as accumulation of diploid cells at G2 phase at 10 uM incubated for 48 hrs by propidium iodide staining based flow cytometric analysis (reference value: 10.46 %); format: functional
[12] = species on record: Homo sapiens; test: Selectivity for JAK2 (unknown origin) over Aurora A (unknown origin)
[13] = biological target: T3, JAK2/JAK3 (Homo sapiens); test: Inhibition of JAK2/3 in human K562 cells assessed as inhibition of STAT5 phosphorylation at 1 to 20 uM measured after 48 hrs by Western blot analysis; format: cell-based; settings: dose 1-20 µM; how it was run: as §1
[14] = system: K562; test: Cell cycle arrest in human K562 cells assessed as accumulation of diploid cells at G2 phase at 10 uM incubated for 48 hrs by propidium iodide staining based flow cytometric analysis (reference value: 7.73 %); format: functional
[15] = system: HUVEC; test: Cytotoxicity against HUVEC assessed as reduction in cell growth measured after 72 hrs by CCK8 assay; format: cell-based; settings: Homo sapiens
[16] = system: HCT-116; test: Cell cycle arrest in human HCT116 cells assessed as accumulation of diploid cells at G2 phase at 1 uM incubated for 48 hrs by propidium iodide staining based flow cytometric analysis (reference value: 10.46 %); format: functional
[17] = system: K562; test: Cell cycle arrest in human K562 cells assessed as accumulation of diploid cells at G1 phase at 1 uM incubated for 48 hrs by propidium iodide staining based flow cytometric analysis (reference value: 56.33 %); format: functional
[18] = system: K562; test: Cell cycle arrest in human K562 cells assessed as accumulation of diploid cells at G2 phase at 20 uM incubated for 48 hrs by propidium iodide staining based flow cytometric analysis (reference value: 7.73 %); format: functional
[19] = system: K562; test: Cell cycle arrest in human K562 cells assessed as accumulation at […] phase at 20 uM incubated for 48 hrs by propidium iodide staining based flow cytometric analysis (reference value: 1.90 %); format: functional
[20] = biological target: T4, Aurora kinase B; test: Inhibition of Aurora B phosphorylation in human K562 cells incubated for 48 hrs by Western blot analysis; format: cell-based; settings: dose 1-20 µM; how it was run: as §1
[21] = system: HCT-116; test: Cell cycle arrest in human HCT116 cells assessed as accumulation of diploid cells at G1 phase at 10 uM incubated for 48 hrs by propidium iodide staining based flow cytometric analysis (reference value: 77.62 %); format: functional
[22] = system: K562; test: Cell cycle arrest in human K562 cells assessed as accumulation of diploid cells at G1 phase at 10 uM incubated for 48 hrs by propidium iodide staining based flow cytometric analysis (reference value: 56.33 %); format: functional
[23] = biological target: T3, JAK2/JAK3 (Homo sapiens); test: Inhibition of JAK2/3 in human HCT116 cells assessed as inhibition of STAT5 phosphorylation at 1 to 20 uM measured after 48 hrs by Western blot analysis; format: cell-based; settings: HCT-116, dose 1-20 µM; how it was run: as §1
[24] = system: K562; test: Cell cycle arrest in human K562 cells assessed as accumulation of diploid cells at S phase at 20 uM incubated for 48 hrs by propidium iodide staining based flow cytometric analysis (reference value: 35.94 %); format: functional
[25] = biological target: T3, JAK2/JAK3 (Homo sapiens); test: Inhibition of JAK2/3 in human HCT116 cells assessed as inhibition of STAT3 phosphorylation at 1 to 20 uM measured after 48 hrs by Western blot analysis; format: cell-based; settings: HCT-116, dose 1-20 µM; how it was run: as §1
[26] = species on record: Homo sapiens; test: Selectivity for JAK3 (unknown origin) over Aurora A (unknown origin)

`O=C(Nc1c[nH]nc1-c1nc(-c2ccc(CN3CCOCC3)cc2)c[nH]1)c1cccc(Cl)c1` was tested, and the Activity [1] was 14.46%, the IC50 [2] was 15.1 µM and the Activity [3] was 57.52%. The inhibition [4] was “Dose-dependent effect”, the IC50 [5] was 0.939 µM and the Activity [6] was 1.98%. The inhibition [7] was “Active”, the Activity [8] was 2% and the inhibition [9] was “Dose-dependent effect”. The Activity [10] was 2.09%, the Activity [11] was 16.16% and the Selectivity ratio [12] was 20. The inhibition [13] was “Active”, the Activity [14] was 16.27% and the IC50 [15] was 29 µM. The Activity [16] was 13.34%, the Activity [17] was 56.05% and the Activity [18] was 19%. For the same molecule, the Activity [19] was 2.06%, the inhibition [20] was “Dose-dependent effect” and the Activity [21] was 66.57%. The Activity [22] was 47.87%, the inhibition [23] was “Active” and the Activity [24] was 35.1%. For the same molecule, the inhibition [25] was “Active” and the Selectivity ratio [26] was 20.
